Experimental data as given in PMC4130341 (Journal of nuclear medicine : official publication, Society …, 2013).
Bridge positions count the residues as written; N and C are the ends. Peptide text beside a SMILES is read from it. * marks the point of attachment. Benzoyl(4-F) = O=C(c1ccc(F)cc1)*

Key:
[1] = test system: 293 (integrin αvβ6–negative) tumors; experiment: Excised tissue biodistribution; type: in vivo, mice; details: γ-counter, mean ± SD
How it was run: (§1)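 Tumors were grown as subcutaneous shoulder xenografts (10^7 BxPC3 or HEK-293 cells) in 6-wk female nu/nu mice to 10 mm diameter. Isoflurane-anaesthetised mice received 2–3 MBq of 18F-fluorobenzoate peptide by tail vein and were euthanised at 0.5 or 2 h. Weighed tissues were γ-counted and expressed as decay-corrected %ID/g, mean ± SD. Group sizes: BxPC3 3 (0.5 h), 4–5 (2 h); 293 3 (0.5 h), 3–4 (2 h); nontumor 6 (0.5 h), 8 (2 h).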

[2] = test system: BxPC3 xenografted tumors; heart (blood) radioactivity; experiment: Dynamic PET; type: in vivo; details: from radioactivity in the heart, 10-min dynamic PET, mice, tail vein
How it was run: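 Female nu/nu mice (6 wk) received 10^7 BxPC3 or HEK-293 cells subcutaneously in the shoulder and grew tumors to 10 mm diameter. Under isoflurane, mice got 2–3 MBq of 18F-fluorobenzoate-labelled peptide by tail vein. A 10-min dynamic scan was acquired on a rodent microPET. Mean signal in ellipsoid regions of interest was quantified.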

BxPC3 tumors = experiment: Coinjection study with unlabeled peptide, excised tissue biodistribution; type: in vivo, mice; details: 250 µg unlabeled S02 coinjected
[3] = test system: BxPC3 (integrin αvβ6–positive) tumors; experiment: Excised tissue biodistribution; type: in vivo, mice; details: γ-counter, mean ± SD
How it was run: as §1

[4] = test system: BxPC3 (integrin αvβ6–positive) pancreatic adenocarcinoma xenografted tumors; experiment: Small-animal PET, static scans, BxPC3 xenografts; type: in vivo, mice; details: mean ± SD
How it was run: (§2)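 Nu/nu female mice (6 wk) carried BxPC3 shoulder xenografts of 10 mm diameter. Under isoflurane they were dosed intravenously (tail vein) with 2–3 MBq of 18F-fluorobenzoate-labelled peptide. Rodent microPET 5-min static scans were taken at 0.5, 1 and 2 h. Tumor, kidney, liver and hind-leg muscle signals were quantified, given as mean ± SD (n = 4–5 per tracer) and compared by 2-tailed t test, P < 0.05.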

[5] = Small-animal PET, static scans, BxPC3 xenografts; type: in vivo, mice; details: female, nu/nu, mouse, iv, total radioactivity
How it was run: as §2

Structure (SMILES): CC[C@H](C)[C@@H]1NC(=O)[C@@H]2CSSC[C@H](NC(=O)CNC(=O)c3ccc(F)cc3)C(=O)N[C@@H](CCCNC(=N)N)C(=O)N[C@@H](CO)C(=O)N[C@@H](CC(C)C)C(=O)N[C@@H](C)C(=O)N[C@@H](CCCNC(=N)N)C(=O)N[C@@H]([C@@H](C)O)C(=O)N[C@@H](CC(=O)O)C(=O)N[C@@H](CC(C)C)C(=O)N[C@@H](CC(=O)O)C(=O)N[C@@H](Cc3c[nH]cn3)C(=O)N[C@@H](CC(C)C)C(=O)N[C@@H](CCCNC(=N)N)C(=O)NCC(=O)N[C@@H](CCCNC(=N)N)C(=O)N[C@H]3CSSC[C@H](NC1=O)C(=O)N[C@@H](CC(C)C)C(=O)N[C@@H](CCC(=O)O)C(=O)N[C@@H](CC(N)=O)C(=O)NCC(=O)N[C@@H](Cc1ccccc1)C(=O)N[C@H](C(=O)NCC(=O)O)CSSC[C@H](NC(=O)[C@H](CC(=O)O)NC(=O)[C@H](CO)NC(=O)[C@H](CC(=O)O)NC(=O)[C@H](CO)NC(=O)[C@H](CO)NC3=O)C(=O)N[C@@H](CC(C)C)C(=O)N[C@@H](C)C(=O)N[C@@H](CCC(=O)O)C(=O)N2 [^18F-fluorobenzoate-S02] ({Benzoyl(4-F)}-GCRSLARTDLDHLRGRCSSDSDCLAECICLENGFCG-OH; disulfide 2-27, 17-29, 23-35; C-terminus assumed)
- tumor uptake, excised tissue, 293 ([1]; 0.5 h after injection, n = 3): 0.11 ± 0.02 %ID/g
- tumor uptake, excised tissue, 293 ([1]; 2 h after injection, n = 3–4): 0.10 ± 0.05 %ID/g
- blood clearance half-time [2]: 1.8 min
- effect of unlabeled peptide coinjection on tumor uptake (BxPC3 tumors): does not demonstrate tumor uptake reduction
- tumor uptake, excised tissue, BxPC3 ([3]; 0.5 h after injection, n = 3): 0.71 ± 0.13 %ID/g
- tumor uptake, excised tissue, BxPC3 ([3]; 2 h after injection, n = 4–5): 0.24 ± 0.06 %ID/g
- kidney uptake, PET ([4]; 0.5 h): 18% ± 6%
- tumor uptake, PET, BxPC3 ([4]; 0.5 h after injection, 2–3 MBq tail vein, nude mice, n = 4–5): 1.3% ± 0.4%
- tumor signal, PET, BxPC3 ([4]; 1 h after injection, 2–3 MBq tail vein): 0.7 ± 0.3 % ID/g
- liver uptake, PET ([4]; time not printed at place (given beside the 0.5 h kidney values)): 0.9% ± 0.3%
- tissue uptake at 1 h ([5]; kidney): 7 ± 3 %ID/g
- tissue uptake at 1 h ([5]; liver): 0.3 ± 0.1 %ID/g
